The list is not random: actives were taken first. Their share in the collection is about 2.9%.
E-sel inducer = induces E-selectin expression in human endothelial cells; HUVEC E-selectin immunofluorescence imaging; normalized: neutral wells 0, TNF-alpha wells 100; activation, % at 7.58 µM; hit rate 0.37% among 260,000; AID 686992;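 active = mean E-selectin-positive cell signal at least 10% of the positive control, reached in at least 60% of replicates, without over 20% cell loss; inconclusive = no rule given, readout overlaps actives, possibly toxicity-flagged; inactive = the rest, including those meeting only one limit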
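Assay system: HUVEC, human umbilical vein endothelial cells / Amount: 3,000 HUVEC/well / Controls: TNF-alpha positive control, DMSO neutral control / Compound dosing: single concentration / Medium: EGM-2 over gelatin coat / Evaluation: percent E-selectin-positive cells / Signal: immunofluorescence imaging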
SIRT5 block = blocks human SIRT5 desuccinylation of peptide | Purified SirT5, succinyl-peptide AMC, trypsin-coupled fluorescence | inhibition, % at 15 µM | hit rate 1.1% among 330,000; in the data active = inhibition above about 15%; inconclusive = no clear call, values can overlap the other calls
Target sequence (Q9NXA8 whole entry, looked up): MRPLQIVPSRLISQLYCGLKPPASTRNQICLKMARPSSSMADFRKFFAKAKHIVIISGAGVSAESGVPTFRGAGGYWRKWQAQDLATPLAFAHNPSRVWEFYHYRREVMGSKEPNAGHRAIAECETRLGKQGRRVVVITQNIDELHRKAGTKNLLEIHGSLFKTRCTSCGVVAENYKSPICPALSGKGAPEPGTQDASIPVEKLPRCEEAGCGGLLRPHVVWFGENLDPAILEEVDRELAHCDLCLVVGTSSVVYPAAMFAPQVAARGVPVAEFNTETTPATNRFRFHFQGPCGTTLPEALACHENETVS
DENV2 CPE rescue = DENV2-induced cell death inhibition. hit rate 1.7% among 350,000. DENV2-infected cells, cytopathic effect rescue, plate reader. CPE inhibition, % at 9.99 µM; in the data active = CPE inhibition above about 20%, passing the limit was not always enough; inconclusive = no clear call, values can overlap the other calls; tested in BHK-21 cells
Each line names hits and unclear results; the compound was inactive in the other large screens.

CC1(C(=O)NS(=O)(=O)c2ccccc2Cl)CCN1C(=O)c1ccco1 (stereo not drawn)	DENV2 CPE rescue 22.3 (no result: SIRT5 block)
Cc1nn2c(N3CCOCC3)cc(C(C)(C)C)nc2c1-c1ccc(Cl)cc1	none
C[C@H](CO)N1C[C@H](C)[C@H](CN(C)Cc2ccccc2)Oc2ccc(NC(=O)C3CC3)cc2CC1=O	none
CC(C)(C)c1ccc(C(=O)OCC(=O)Nc2sc3c(c2C#N)CCC3)cc1	DENV2 CPE rescue 98.9 (no result: E-sel inducer)
COc1cccc(CN2CCN(C(c3ccccc3)c3ccccc3)CC2)c1O	SIRT5 block 16 (no result: E-sel inducer)
Cc1sc2nc(CN(C(=O)NC3CCCCC3)C3CCCC3)[nH]c(=O)c2c1C	none (no result: E-sel inducer)
CCOC(=O)[C@]12Cc3c(cc(OC)c(OC)c3OC)[C@H]1N(C1CCCCC1)C(=O)c1cc(OC)ccc12	DENV2 CPE rescue inconclusive
COc1ccc2c(C)cc(=S)[nH]c2c1	none (no result: E-sel inducer)
C[C@@H]1CN([C@H](C)CO)C(=O)Cc2cc(NC(=O)C3CC3)ccc2O[C@@H]1CN(C)Cc1ccccc1	SIRT5 block 98.6, DENV2 CPE rescue inconclusive
C[C@@H]1CN([C@@H](C)CO)C(=O)c2cccc(NC(=O)Nc3ccccc3)c2O[C@@H]1CN(C)S(=O)(=O)c1cccs1	none (no result: SIRT5 block, DENV2 CPE rescue)
Cc1ccc(NC(=O)CN2C(=O)COc3ccc(S(=O)(=O)N4CCOCC4)cc32)cc1F	none (no result: E-sel inducer)
CCCCc1nn(-c2cc(Cl)ccc2OC)c2c1C(=O)CC(C)(C)C2	DENV2 CPE rescue 42.9
C[C@H]1CN([C@@H](C)CO)C(=O)CCCn2cc(nn2)CO[C@@H]1CN(C)S(=O)(=O)c1ccc(Oc2ccccc2)nc1	none
Cc1noc(C)c1NC(=O)N(C)C[C@@H]1OCCCC[C@H](C)Oc2ccc(NC(=O)NC3CCCCC3)cc2C(=O)N([C@@H](C)CO)C[C@@H]1C	DENV2 CPE rescue 23.0 (no result: E-sel inducer)
C/C=C/c1ccc([C@H]2[C@@H](C#N)N(C(=O)NC3CCCCC3)[C@H]2CO)cc1	none
Cc1ccccc1OCC(=O)NC(C)c1ccccc1 (stereo not drawn)	none (no result: E-sel inducer)
C[C@H]1CCCCO[C@@H](CN(C)Cc2ccc(C(F)(F)F)cc2)[C@@H](C)CN([C@@H](C)CO)C(=O)c2cc(NS(=O)(=O)c3cccs3)ccc2O1	none
O=C(C1CCOCC1)N1CC(=O)N2[C@H](CO)[C@@H](c3ccc(C#CCc4ccccc4)cc3)[C@H]2C1	SIRT5 block 16.5
COc1cc(Cl)c(C)cc1NC(=O)CSc1sc2c(O)cc(=O)[nH]c2c1C#N	SIRT5 block 15.3 (no result: E-sel inducer)
CCCCN(C(=O)C1CSC2(C)CCC(=O)N12)c1c(N)n(Cc2ccccc2)c(=O)[nH]c1=O (stereo not drawn)	none
COc1ccc(NC(=O)N(C)C[C@@H]2OCCCC[C@@H](C)Oc3ccc(NC(=O)CCCN(C)C)cc3C(=O)N([C@@H](C)CO)C[C@H]2C)cc1	DENV2 CPE rescue 67
COc1ccc2c3c(n(C)c2c1)[C@H](CO)N(C(=O)C1CC1)CC31CN(C(=O)CN(C)C)C1	none
CN(Cc1ccccc1)C(=O)c1ccc(NC(=O)Cc2cccc(NC(=O)C3CCN(C(=O)C4CC4)CC3)c2)cc1	none (no result: E-sel inducer, SIRT5 block)
C#CCOCCOCCOCCNc1nc(N2CCN(C(=O)CCCCCCCCCCNC(=O)Cn3cc(C[C@@H](C)O)nn3)CC2)nc(N2CCN(C(=O)CCCCCCCCCCNC(=O)[C@@H](CCC(=O)O)n3cc(CCCCCN)nn3)CC2)n1	none
O=C(O)COc1ccccc1/C=C1\SC(=Nc2ccc(F)cc2)N(c2ccc(F)cc2)C1=O	none (no result: E-sel inducer)
O=C(c1cccc(F)c1)N1C[C@H]2[C@@H](c3ccccc31)[C@@H](CO)N2C(=O)c1cccc(F)c1	DENV2 CPE rescue 20.9
O=C(NCc1ccco1)C1CCN(S(=O)(=O)c2ccccc2C(F)(F)F)CC1	none
O=C(COC(=O)c1cc(Br)ccc1Cl)NC1CC1	none
Fc1ccccc1COc1ccc(C(=S)N2CCCC2)cc1	none (no result: E-sel inducer)
CC(C)CC#Cc1ccc2c(c1)O[C@@H](CN(C)C(=O)c1cccnc1)[C@H](C)CN([C@@H](C)CO)S2(=O)=O	none
CCC(=O)N1CC2(C1)[C@H](c1ccc(-c3ccccc3C)cc1)[C@H](CO)N2C(=O)CC	none
COc1ccc(/C=C(\NC(=O)c2ccccc2)C(=O)N2CCC(C)CC2)cc1	none (no result: E-sel inducer)
Cc1cc(O)ccc1N/C=C/c1onc(C)c1[N+](=O)[O-]	none (no result: E-sel inducer)
C[C@H](CO)N1C[C@H](C)[C@H](CN(C)S(=O)(=O)c2ccc(Cl)cc2)OCCCC[C@H](C)Oc2ccc(NC(=O)CCCN(C)C)cc2C1=O	DENV2 CPE rescue 21.4
O=C1NC(=O)/C(=C\c2ccc(OCc3cccc(C(=O)O)c3)c(Cl)c2)N1	none (no result: E-sel inducer)
C[C@@H]1CCCCO[C@@H](CN(C)S(=O)(=O)c2ccc(Cl)cc2)[C@@H](C)CN([C@@H](C)CO)C(=O)c2cc(NC(=O)CCCN(C)C)ccc2O1	none
COc1ccc(Nc2ccccc2N)cc1	E-sel inducer 37
CC(C)Oc1ccc(S(=O)(=O)N2CCOCC2)cc1NC(=O)Cc1ccsc1	DENV2 CPE rescue 42.4
COc1cc(CCC(=O)OCC(=O)Nc2ccccc2C#N)cc(OC)c1OC	E-sel inducer 458 (no result: DENV2 CPE rescue)
CS(=O)(=O)N1CCC2(CC1)OCCN2S(=O)(=O)c1ccccc1	none
CN(Cc1ccccc1)S(=O)(=O)c1ccc(Cl)c(C(=O)OCC(=O)NC2CCS(=O)(=O)C2)c1 (stereo not drawn)	DENV2 CPE rescue 32.3
Cn1cccc1C(=O)NNC(=O)COc1ccc(C#N)cc1	none
O=C(CN(Cc1ccco1)C(=O)CNS(=O)(=O)c1ccc(Cl)cc1)NCc1ccco1	none (no result: SIRT5 block)
CC(C)Nc1nc(Oc2ccc(=O)n(-c3ccccc3)n2)nc(N(C)C)n1	none
CC1CC(C)CN(S(=O)(=O)N2CCCC(C(=O)NCCc3ccc(Cl)cc3)C2)C1 (stereo not drawn)	none (no result: E-sel inducer)
CC(C)NC(=O)Nc1ccc2c(c1)C(=O)N(C)[C@H]1CC[C@H](CC(=O)Nc3ccccc3F)O[C@@H]1CO2	none (no result: SIRT5 block)
CCC(C)Sc1nc2c(cnn2-c2ccc(C)c(C)c2)c(=O)[nH]1 (stereo not drawn)	none
O=C(CS(=O)(=O)c1ccc(Cl)cc1)N1CCN(c2ccccc2)CC1	none (no result: SIRT5 block)
C[C@@H]1CCC[C@]2(O[C@@H](CCO)C[C@@H](O)[C@@H]2O)O1	DENV2 CPE rescue 34
C[C@@H]1CCCCO[C@H](CN(C)C(=O)Cc2ccccc2)[C@H](C)CN([C@@H](C)CO)C(=O)c2cc(NS(=O)(=O)c3ccc(Cl)cc3)ccc2O1	none
C#CCN(Cc1cccc(F)c1)C(=O)c1nnc2c3ccccc3n(S(=O)(=O)c3ccc(C)cc3)c2n1	none (no result: SIRT5 block)
CCC(=O)N1CC2(C1)[C@@H](c1ccccc1)[C@@H](CO)N2C(=O)c1ccncc1	none
CN(C(=O)COC(=O)c1cc(S(=O)(=O)N(C)C)ccc1Cl)C1CCS(=O)(=O)C1 (stereo not drawn)	DENV2 CPE rescue inconclusive
CCCCCCCCCC[n+]1cccc(C(=O)N(CC)CC)c1	none (no result: E-sel inducer, SIRT5 block)
CCCNC(=O)N1CC2(CCN(C)CC2)c2c([nH]c3cc(OC)ccc23)[C@@H]1CO	none (no result: SIRT5 block)

From PubChem
